Test results from ChEMBL document CHEMBL1139126, “Diazenedicarboxamides as inhibitors of D-alanine-D-alanine ligase (Ddl)” (Bioorg Med Chem Lett, 2007).
Values after ≈ are worked out from the molar mass of the structure shown.

Legend:
[1] = system: Escherichia coli; experiment: Inhibition of Escherichia coli DdlB assessed as residual activity at 500 uM
Summary of the method: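 Endpoint phosphate-release assay using purified DdlB with 500 µM test compound, 700 µM D-Ala, 500 µM ATP, in 38.5 mM Hepes pH 8.0 with MgCl2, (NH4)2SO4 and 5% DMSO. Run 30 min at 37 °C, then Biomol reagent and A650 read. Residual activity relative to an uninhibited assay. Mean of two independent experiments.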

[2] = Inhibition of Escherichia coli DdlB
Summary of the method: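 Purified E. coli DdlB in 38.5 mM Hepes pH 8.0, 3.25 mM MgCl2, 6.5 mM (NH4)2SO4, 700 µM D-Ala, 500 µM ATP, 5% DMSO, with a range of inhibitor concentrations. Incubated 30 min at 37 °C. Released phosphate detected by Biomol reagent, A650 after 5 min. IC50 taken from residual activity versus no-inhibitor control. Means of two independent experiments.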

[3] = system: Escherichia coli; experiment: Antibacterial activity against Escherichia coli 1411; assay type: functional
Summary of the method: (§1)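 Broth microdilution MIC in IsoSensitest broth; inoculum 10⁴ cells per mL for E. coli, 10⁶ cells per mL for S. aureus. Compounds in 2-fold dilution series prepared in 50% DMSO. Incubated 16 h at 37 °C with OD600 read every 10 min, shaken 30 s before each read. MIC = lowest concentration preventing growth.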

[4] = system: Escherichia coli; experiment: Antibacterial activity against acrAB deficient Escherichia coli 1411; assay type: functional; summary of the method: as §1
[5] = system: Staphylococcus aureus; experiment: Antibacterial activity against Staphylococcus aureus 8325-4; assay type: functional; summary of the method: as §1

Row | SMILES | Activity [1] | IC50 [2] | MIC [3] | MIC [4] | MIC [5]
1 | CCOC(=O)NNC(=O)Nc1ccc(F)cc1 | 0% |  |  |  | 
2 | CN(C)CCNC(=O)NNC(=O)Nc1ccccc1 | 2% |  |  |  | 
3 | N[C@@H]1CONC1=O [CYCLOSERINE] |  | 314 µM | 16 µg/mL (≈ 157 µM) | 16 µg/mL (≈ 157 µM) | 32 µg/mL (≈ 313 µM)
4 | O=C(/N=N/C(=O)NCc1ccccn1)NCCCl |  | 119 µM | > 256 µg/mL | > 256 µg/mL | > 256 µg/mL
5 | O=C(/N=N/C(=O)Nc1ccc(F)cc1)NCc1ccncc1 |  | 73 µM | 64 µg/mL (≈ 212 µM) | 64 µg/mL (≈ 212 µM) | 128 µg/mL (≈ 425 µM)
6 | O=C(/N=N/C(=O)NCCCl)NCCCl |  | 133 µM | > 256 µg/mL | > 256 µg/mL | > 256 µg/mL
7 | O=C(/N=N/C(=O)Nc1cccc(Cl)c1)NCc1cccnc1 |  | 15 µM | 64 µg/mL (≈ 201 µM) | 64 µg/mL (≈ 201 µM) | 256 µg/mL (≈ 806 µM)
8 | COC(=O)NNC(=O)NCCCl | 5% |  |  |  | 
9 | CCOC(=O)/N=N/C(=O)Nc1cccc(Cl)c1 | 33% |  |  |  | 
10 | CC(C)(C)c1ccc(NC(=O)/N=N/C(=O)NCc2ccncc2)cc1 |  | > 500 µM |  |  | 
11 | CCOC(=O)/N=N/C(=O)Nc1ccc(F)cc1 | 37% |  |  |  | 
12 | O=C(/N=N/C(=O)NC1CCCCC1)NCc1ccncc1 |  | 121 µM | 256 µg/mL (≈ 885 µM) | 256 µg/mL (≈ 885 µM) | 128 µg/mL (≈ 442 µM)
13 | CCC(C)c1ccc(NC(=O)/N=N/C(=O)NCCCl)cc1 (stereo not drawn) |  | 25 µM | > 256 µg/mL | > 256 µg/mL | > 256 µg/mL
14 | CC(C)c1ccc(NC(=O)/N=N/C(=O)NCCCl)cc1 |  | 49 µM | > 256 µg/mL | > 256 µg/mL | > 256 µg/mL
15 | CCOC(=O)/N=N/C(=O)Nc1ccccc1 | 1% |  |  |  | 
16 | COC(=O)NNC(=O)NC1CCCCC1 | 1% |  |  |  | 
17 | O=C(/N=N/C(=O)Nc1ccccc1)NCc1cccnc1 |  | 36 µM | 64 µg/mL (≈ 226 µM) | 64 µg/mL (≈ 226 µM) | 128 µg/mL (≈ 452 µM)

The remaining lines, values ahead:

Row | Activity [1] | IC50 [2] | MIC [3] | MIC [4] | MIC [5] | SMILES
18 | 7% |  |  |  |  | CC(C)(C)OC(=O)/N=N/C(=O)NCCCl
19 | 0% |  |  |  |  | CCOC(=O)NNC(=O)Nc1cccc(Cl)c1
20 | 1% |  |  |  |  | CCOC(=O)NNC(=O)Nc1ccccc1
21 |  | 33 µM | 64 µg/mL (≈ 201 µM) | 64 µg/mL (≈ 201 µM) | 64 µg/mL (≈ 201 µM) | O=C(/N=N/C(=O)Nc1cccc(Cl)c1)NCc1ccncc1
22 | 3% |  |  |  |  | O=C(NCc1cccnc1)NNC(=O)Nc1cccc(Cl)c1
23 | 0% |  |  |  |  | O=C(NCc1cccnc1)NNC(=O)Nc1ccccc1
24 |  | 123 µM | > 256 µg/mL | > 256 µg/mL | > 256 µg/mL | O=C(/N=N/C(=O)NCc1cccnc1)NCc1cccnc1
25 |  | > 500 µM |  |  |  | CN(C)CCNC(=O)/N=N/C(=O)Nc1ccccc1
26 | 40% |  |  |  |  | CCOC(=O)/N=N/C(=O)Nc1ccc([N+](=O)[O-])cc1
27 |  | 236 µM | 128 µg/mL (≈ 475 µM) | 128 µg/mL (≈ 475 µM) | > 256 µg/mL | O=C(/N=N/C(=O)NCc1ccncc1)NCCCl
28 | 1% |  |  |  |  | CCOC(=O)NNC(=O)Nc1ccc([N+](=O)[O-])cc1
29 | 7% |  |  |  |  | COC(=O)/N=N/C(=O)NCCCl
30 |  | 111 µM | 64 µg/mL (≈ 226 µM) | 64 µg/mL (≈ 226 µM) | 64 µg/mL (≈ 226 µM) | O=C(/N=N/C(=O)Nc1ccccc1)NCc1ccccn1
31 |  | 106 µM | 64 µg/mL (≈ 226 µM) | 32 µg/mL (≈ 113 µM) | 128 µg/mL (≈ 452 µM) | O=C(/N=N/C(=O)Nc1ccccc1)NCc1ccncc1
